Bioassay records (PubChem BioAssay)
This is a sample that favours compounds with a hit; in the whole collection about 1.1% have one here.
SR-BI DiI inh = mouse SR-BI HDL lipid transfer inhibition; Q61009; ldlA[mSR-BI] CHO cells, DiI-HDL uptake fluorescence, 3 h; inhibition, % at 12.5 µM; actives 0.96% (n = 320,000); AID 488896;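 active = mean replicate inhibition of at least 70% and a set share of replicates each scoring 70 or more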;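 also: 0% = median of neutral control wells and 100% = median of positive control wells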
GSK3B inh = human GSK3beta kinase inhibition; P49841; GST-GSK3beta kinase, ADP-Glo luminescence, 60 min; active compounds read low; activity score (negative = inhibition), % at 10 µM; actives 0.038% (n = 300,000); AID 2097;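 active = more than half of replicate wells score below -50%, meaning over 50% inhibition versus plate controls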;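 also: 0% = median DMSO wells and -100% = median GW8510 positive control wells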
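Assay system: GST-tagged human GSK3beta kinase, cell-free; Input: 1.6 ng GSK3beta; Medium: Tris/MgCl2 kinase buffer; Timing: 60 min enzyme reaction, room temperature; Signal: ADP-Glo luminescence quantifying ADP generated by kinase; Evaluation: score relative to plate controls; Benchmarks: DMSO neutral wells and GW8510 at 20 µM as positive.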
SR-BI DiI-HDL act = enhances SR-BI lipid uptake from DiI-HDL; actives 0.096% (n = 320,000); AID 504775; CHO ldlA[mSR-BI] cells, DiI-HDL uptake fluorescence, 3 h; 100 = double the neutral-control signal; activation, % at 12.5 µM;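 active = mean replicate activation of at least 60% and every replicate at or above 60%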;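 also: 0% = median plate neutral-control signal and 100% = twice that signal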
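System: LDL receptor-deficient CHO ldlA cells overexpressing murine SR-BI | Timing: 3 h uptake period with compound, 37 °C | Medium: HEPES-buffered (25 mM, pH 7.4) F12 plus 0.5% BSA | Dosing: Single-point compound dose | Signal: Bottom-read fluorescence, 550/595 nm | Read-out: Retained DiI signal reflecting DiI-HDL uptake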
CDK5 inh = CDK5/p35 (human) kinase inhibition. Q00535+Q15078. Recombinant CDK5/p35, ADP-Glo luminescence, 60 min. inhibition, % at 10 µM. actives 0.01% (n = 330,000). AID 488839;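 active = highest replicate inhibition of at least 50% and at least 75% of replicates reaching 50%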;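 also: plate controls were DMSO neutral control for no effect and GW8510 at 10 µM for full effect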
Target sequence (Q00535 whole entry, looked up): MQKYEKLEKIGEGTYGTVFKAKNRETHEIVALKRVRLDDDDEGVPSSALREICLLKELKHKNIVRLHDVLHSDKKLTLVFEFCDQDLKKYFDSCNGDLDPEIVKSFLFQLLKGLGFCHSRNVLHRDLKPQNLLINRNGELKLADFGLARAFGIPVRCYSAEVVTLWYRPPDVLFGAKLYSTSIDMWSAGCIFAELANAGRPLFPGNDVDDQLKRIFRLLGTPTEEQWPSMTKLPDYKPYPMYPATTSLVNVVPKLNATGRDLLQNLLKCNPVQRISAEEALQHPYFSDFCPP
Target sequence (Q15078 whole entry, looked up): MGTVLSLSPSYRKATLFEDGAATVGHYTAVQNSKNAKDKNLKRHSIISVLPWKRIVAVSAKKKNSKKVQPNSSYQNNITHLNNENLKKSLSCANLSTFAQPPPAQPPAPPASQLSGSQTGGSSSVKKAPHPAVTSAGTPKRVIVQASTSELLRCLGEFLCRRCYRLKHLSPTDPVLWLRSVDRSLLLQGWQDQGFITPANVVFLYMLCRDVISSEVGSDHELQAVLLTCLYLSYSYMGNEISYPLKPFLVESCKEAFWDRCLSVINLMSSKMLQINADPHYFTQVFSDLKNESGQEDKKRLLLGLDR
GSK3A inh = blocks human GSK-3 alpha kinase | P49840 | ADP-Glo luminescence, 60 min | inhibition, % at 10 µM | actives 0.1% (n = 320,000) | AID 2650;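 active = more than half of replicates show inhibition above 20%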;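 also: GST-tagged GSK-3 alpha with peptide substrate and 25 µM ATP; 0% = DMSO neutral wells and 100% = GW8510 positive control wells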
The depositor's hits bear a star; i = inactive; nt = no result shown.

SMILES	SR-BI DiI inh	GSK3B inh	SR-BI DiI-HDL act	CDK5 inh	GSK3A inh
CCCn1c(C)c(C(=O)c2cccc3ccccc23)c2ccccc21	82*	nt	-82	1	-5
CCN(CC)CCNC(=O)c1c(O)c2ccccc2n(Cc2ccccc2)c1=O	-1	2	1	0	4
COc1ccc(Cn2c(O)c(C=NCCN3CCOCC3)c(=O)[nH]c2=O)cc1	-20	-1	20	2	-2
CN(C)c1ccc(/C=C/C=C/c2sc3ccccc3[n+]2C)cc1	15	-1	-15	4	-2
CC12CC(=O)C3C(CCC4CC(=O)C=CC43C)C1CCC2=O (configuration not stated)	-5	nt	5	-2	nt
COc1ccc(Br)cc1CN1CCN(C(=O)Cc2ccccc2)CC1	i	1	725*	-1	-7
O=C1C=CC(=O)C2C1C1(Cl)C(Cl)=C(Cl)C2(Cl)C1(Cl)Cl (configuration not stated)	5	nt	-5	3	nt
COc1ccc(Cn2c(O)c(/C=N/NC(=O)c3ccncc3)c(=O)[nH]c2=O)cc1	-2	1	2	0	1
COC(=O)C1=C(c2ccc(F)cc2F)C[C@@H]2CC[C@H]1N2C(=O)N1CCC(O)CC1	-8	nt	8	-3	-1
O=C(N/N=C/c1c(O)n(Cc2ccc(F)cc2)c(=O)[nH]c1=O)c1ccccc1O	75*	1	-75	-1	3
CC[n+]1c(/C=C/C=C/c2ccc(N(C)C)cc2)sc2ccccc21	94*	-7	-94	15	10
CC1C2Cc3ccc(O)cc3[C@]1(C)CCN2CCc1ccccc1 (some centres not stated)	-8	nt	8	0	nt
COc1cccc(CN2CCN(C(=O)COc3ccc4ccccc4c3)CC2)c1	86*	1	-86	-2	0
Cc1cc(N(CCCl)CCCl)ccc1C=NNC(=O)c1cccnc1	89*	nt	-89	0	nt
O=C(NN=Cc1ccc(N(CCCl)CCCl)cc1Cl)c1cccnc1	80*	nt	-80	-6	nt
CCN(CC)c1ccc(/C=C/[N+](=O)[O-])cc1	4	2	-4	-9	-1
COc1ccc(CC2NCC(O)C2OC(C)=O)cc1 (configuration not stated)	-23	nt	23	1	nt
CN1C(=O)NC(=O)C(N=Nc2ccc(Cl)cc2)C1=O (configuration not stated)	2	nt	-2	1	nt
COc1ccc(CN2CCN(C(=O)Cc3ccccc3)CC2)c(OC)c1	-5	3	5	0	4
CN1C(=O)NC(=O)C2(CCCC2)C1=O	-2	nt	2	3	nt
CCC1([N+](=O)[O-])COP(=O)(NCc2cccnc2)OC1 (configuration not stated)	-24	nt	24	-1	nt
O=C(N/N=C/c1c(O)n(CCc2ccc(F)cc2)c(=O)[nH]c1=O)c1ccccc1	nt	2	nt	nt	-3
CC12CCC3c4ccc(OC(=O)N(CCCl)CCCl)cc4CCC3C1CCC2O (configuration not stated)	48	nt	-48	-2	nt
COc1ccc2nc(NC(=O)CCc3nc(C4=CCN(C)CC4)no3)sc2c1	42	-1	-42	-2	53*
CC(=O)OC1C(=O)OCC23CCC4(C)OC4C2OC2CC(OC(=O)C=CC=CC(=O)OCCC1C)C3(C)C21CO1 (configuration not stated)	4	nt	-4	2	nt
SMILES	SR-BI DiI inh	GSK3B inh	SR-BI DiI-HDL act	CDK5 inh	GSK3A inh
CCCCCn1c(=O)c(C(=O)Nc2ccccc2Cl)c(O)c2ccccc21	93*	2	-93	-1	-2
CCN1C(=O)C(=C2C=C(C)N(Cc3ccco3)C(C)=C2)C(=O)N(CC)C1=S	19	-2	-19	0	55*
O=C(O)C1C2c3ccccc3C(O)C1(C(=O)O)c1ccccc12 (configuration not stated)	-9	nt	9	-1	nt
O=[N+]([O-])c1c(Cl)c(Cl)c(Cl)c(Cl)c1Cl	-10	nt	10	2	nt
Nc1cc(Cl)c2nonc2c1[N+](=O)[O-]	-70	nt	70*	0	7
O=C(N/N=C/c1c(O)n(Cc2ccccc2)c(=O)[nH]c1=O)c1ccccc1O	117*	0	-117	-1	-1
CC(NC(=O)N1CC1(C)C)c1ccccc1 (configuration not stated)	-3	nt	3	0	nt
CN(C)c1ccc(NC(=O)CN2C(=O)CN=C(c3ccccc3)c3ccccc32)cc1	83*	1	-83	0	-1
CCOC(=O)c1cc2c(cn1)[C@@H](CCO)NC2	-7	nt	7	-2	nt
COc1ccc(Cn2c(O)c(/C=N/NC(=O)c3ccccc3O)c(=O)[nH]c2=O)cc1	97*	1	-97	0	-1
Cc1ccc(C2=NCC(=O)N(CC(=O)N3CCCCC3)c3sc(C)c(C)c32)cc1	88*	1	-88	-2	0
COc1cc2c(cc1OC)-c1c(OC)c(OC)cc3c1C(C2)N(C)CC3 (configuration not stated)	76*	-4	-76	-1	-4
CCCCCn1c(=O)c(C(=O)NCCc2ccccc2)c(O)c2ccccc21	75*	2	-75	3	-2
COc1ccc(Cn2c(O)c(/C=N/NC(=O)c3ccccc3)c(=O)[nH]c2=O)cc1	81*	0	-81	1	-1
O=C(N/N=C/c1c(O)n(CCc2ccccc2)c(=O)[nH]c1=O)c1ccccc1O	nt	0	nt	2	2
CC[n+]1c(/C=C/N(C)c2ccccc2)sc2ccc(Cl)cc21	17	-53*	-17	6	10
Cc1c(C(=O)c2ccccc2)c2ccccc2n1C	28	-3	-28	0	0
C[C@H]1CCCC(=O)CCC/C=C/c2cc(O)cc(O)c2C(=O)O1	19	-44	-16	1	52*
NC(=S)c1cn(C2OC(CO)C(O)C2O)c2ncnc(N)c12 (configuration not stated)	1	-52*	-1	0	64*
CC1C(=O)OC2CCN3CC4OC4(COC(=O)C(C)(O)C1(C)O)C23 (configuration not stated)	7	nt	-7	0	nt
CCC(C#N)(CC)P(=S)(c1ccccc1)c1ccccc1	-63	-2	63*	0	1
CN(CC=CCN(C)P(=S)(N1CC1)N1CC1)P(=S)(N1CC1)N1CC1	-2	nt	2	-1	nt
CCCCCCn1c(O)c(/C=N/N2CCCCCC2)c(=O)[nH]c1=O	-151	-4	151*	0	1
COc1cc(O)cc2c1C(=O)OC(C)CCCC(=O)CCC/C=C\2 (configuration not stated)	-6	-2	6	0	-2
O=C(NN=Cc1ccc(N(CCCl)CCCl)cc1)c1cc(=O)[nH]c(=O)[nH]1	-22	nt	22	-1	nt
COc1cc(/C=C/[N+](=O)[O-])ccc1O	-81	4	81*	0	0
